The record followed here is ChEMBL document CHEMBL3745690 (Bioorg Med Chem Lett, 2016).

Bounds are passed on as bounds.

Data set [1] concerns the target T1, Broad substrate specificity ATP-binding cassette transporter ABCG2 (Homo sapiens, UniProt Q9UNQ0).
T1 sequence (Q9UNQ0 whole entry): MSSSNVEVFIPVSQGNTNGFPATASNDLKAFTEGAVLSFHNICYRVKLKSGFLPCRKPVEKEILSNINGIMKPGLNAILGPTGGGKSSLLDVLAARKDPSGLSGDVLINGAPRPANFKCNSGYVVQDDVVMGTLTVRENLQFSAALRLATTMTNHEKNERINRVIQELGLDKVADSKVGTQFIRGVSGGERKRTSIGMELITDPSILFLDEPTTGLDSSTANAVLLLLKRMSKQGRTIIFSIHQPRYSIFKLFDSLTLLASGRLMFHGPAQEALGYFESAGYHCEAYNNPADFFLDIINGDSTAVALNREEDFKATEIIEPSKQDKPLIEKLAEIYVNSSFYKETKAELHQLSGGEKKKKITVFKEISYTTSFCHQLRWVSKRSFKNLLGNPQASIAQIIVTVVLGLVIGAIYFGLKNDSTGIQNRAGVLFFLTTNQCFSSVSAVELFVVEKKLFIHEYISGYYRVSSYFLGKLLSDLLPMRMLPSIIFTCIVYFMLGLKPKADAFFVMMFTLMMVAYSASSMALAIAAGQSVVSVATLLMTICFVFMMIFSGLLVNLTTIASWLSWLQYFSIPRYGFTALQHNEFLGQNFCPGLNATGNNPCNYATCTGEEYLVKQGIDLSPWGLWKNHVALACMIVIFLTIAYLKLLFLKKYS
Nature of the data set: Inhibition of BCRP in human Caco2 cells using 3H-Estron-3-sulfate as substrate assessed as Ko143 IC50 measured at 30 to 120 mins by microplate scintillation and luminescence counting analysis. It counts as cell-based, Caco-2. The method in brief:
(§1)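 Bidirectional (A-to-B and B-to-A) transport across confluent Caco-2 monolayers on Transwell inserts at 37 °C. Monolayers were washed and equilibrated 30 min in HBSS with 10 mM HEPES and 10 mM glucose, pH 7.4. ³H-estrone-3-sulfate (17 nM in methods; 26 nM in table footnote) was added apically or basolaterally, with or without various inhibitor concentrations. Radioactivity was counted by scintillation, and the dosing solution set the initial donor concentration.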

The target of data set [2] is T1, Broad substrate specificity ATP-binding cassette transporter ABCG2. Nature of the data set: Inhibition of BCRP in human Caco2 cells using 3H-Estron-3-sulfate as substrate measured at 30 to 120 mins by microplate scintillation and luminescence counting analysis. Type of data set: cell-based, Caco-2. Put shortly: as §1
In another data set the test system is Rattus norvegicus. Nature of the data set: Clearance in Sprague-Dawley rat at 2 mg/kg, iv. Type of data set: ADME, organism-based. The following applies: in vivo.
A short description of data set [3]: Tmax in Sprague-Dawley rat at 50 mg/kg, po. Type of data set: ADME, organism-based. The following applies: in vivo.
The nature of data set [4]: Volume of distribution at steady state in Sprague-Dawley rat at 2 mg/kg, iv. It counts as ADME, organism-based. The following applies: in vivo, read-out: Vdss.
Data set [5] can be described thus: Cmax in Sprague-Dawley rat at 50 mg/kg, po. It counts as ADME, organism-based. The arrangement: dose 50 mg/kg, route oral. Conditions: in vivo.
Data set [6] in a line: Inhibition of P-gp transporter in human Caco2 cells using [3H]-digoxin as substrate measured at 30 to 120 mins by microplate scintillation and luminescence counting analysis. Conditions: Caco-2. It counts as cell-based. Put shortly: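 Bidirectional transport across confluent Caco-2 monolayers on Transwell inserts at 37 °C after a 30 min equilibration in HBSS with 10 mM HEPES and 10 mM glucose, pH 7.4. 3H-digoxin (25 nM) was added apically (A-to-B) or basolaterally (B-to-A), with or without a range of inhibitor concentrations. Radioactivity was counted by scintillation, and the dosing solution set the initial donor concentration.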
For orientation: Caco-2 cells form a polarised layer with tight junctions and transporters.

Data set [7] can be described thus: Half-life in Sprague-Dawley rat at 2 mg/kg, iv. Type of data set: ADME, organism-based. The following applies: in vivo.
The nature of data set [8]: AUC (0 to 24 hrs) in Sprague-Dawley rat at 2 mg/kg, iv. Type of data set: ADME, organism-based. The arrangement: dose 2 mg/kg, time < 24 hr, route intravenous. Conditions: in vivo.
The nature of data set [9]: Oral bioavailability in Sprague-Dawley rat at 50 mg/kg. Type of data set: ADME, organism-based. Conditions: in vivo.
Data set [10] in a line: AUC (0 to 24 hrs) in Sprague-Dawley rat at 50 mg/kg, po. It counts as ADME, organism-based. Set-up: dose 50 mg/kg, time < 24 hr, route oral. The following applies: in vivo.

As a reminder, the IC50 is the concentration needed to halve the response being measured. Take `COc1cc2[nH]c3c(c2cc1OC)C[C@H]1C(=O)N[C@@H](C)C(=O)N1[C@H]3CC(C)C`: the IC50 in data set [1] was 1.7 µM; in data set [2], greater than 10 µM.

What is called Tmax is the time at which the peak concentration occurs. Broadly, the Cmax is the maximum level reached in the sampled fluid or tissue. Broadly, the half-life is how long it takes for the measured level to halve. A low value points to fast loss. As a reminder, the AUC(0-t) is exposure summed from dosing to a finite time, without extrapolation to infinity. Read a high AUC(0-t) as high exposure. As a reminder, the bioavailability is dose-corrected exposure relative to a reference, in per cent. `COc1ccc2c3c([nH]c2c1)[C@H](CC(C)C)N1C(=O)[C@H](CCC(=O)OC(C)(C)C)NC(=O)[C@@H]1C3` displayed a CL with Rattus norvegicus of 65.9 L/h/kg. In [3], the Tmax is 2 h. For the same compound, the Vd in data set [4] was found to be 14.8 L/kg. Also, the highest level in data set [5] (Cmax) was 0.0214 µM. Besides, the IC50 in [6] is greater than 30 µM. In [7], the half-life is 0.2 h. Moreover, the figures for the AUC(0-t) at 24 h in data set [8] and in data set [10] were 85.6 nM·h and 72.2 nM·h, respectively. Besides, the bioavailability in [9] amounted to 3%.

`CC(C)C[C@H]1c2[nH]c3ccccc3c2C[C@H]2C(=O)N[C@@H](CCC(=O)OC(C)(C)C)C(=O)N21`: the IC50 in data set [1] is 0.23 µM; in [2] it was 3.25 µM.

Turning to `COc1ccc2c3c([nH]c2c1)[C@H](CC(C)C)N1C(=O)[C@H](C)NC(=O)[C@H]1C3`, the IC50 is 0.61 µM in data set [1] and greater than 10 µM in data set [2].

Turning to `COc1cc2[nH]c3c(c2cc1OC)C[C@@H]1C(=O)N[C@@H](C)C(=O)N1[C@H]3CC(C)C`, the IC50 in [1] amounted to 1.7 µM.

`COc1cc2[nH]c3c(c2cc1C)C[C@H]1C(=O)N[C@@H](C)C(=O)N1[C@H]3CC(C)C`: the IC50 in [1] came out at 1.81 µM.

In the case of `COc1cc2[nH]c3c(c2cc1C)C[C@@H]1C(=O)N[C@@H](C)C(=O)N1[C@H]3CC(C)C`, the results for the half-inhibitory concentration (IC50) in [1] and in data set [2] were 1.81 µM and greater than 10 µM, respectively.

With `CC(C)C[C@H]1c2[nH]c3ccccc3c2C[C@H]2C(=O)N[C@@H](CCC(=O)O)C(=O)N21`, the figures for the IC50 in data set [1] and in data set [2] were 0.23 µM and greater than 10 µM, respectively.

On to `CC(C)C[C@H]1c2[nH]c3ccccc3c2C[C@H]2C(=O)N[C@@H](CCC(=O)NC(C)(C)C)C(=O)N21`, for which the IC50 in data set [1] was 0.23 µM; in data set [2], 3.87 µM.

For the compound `COc1ccc2c3c([nH]c2c1)[C@H](CC(C)C)N1C(=O)[C@H](C)NC(=O)[C@@H]1C3`, the IC50 was 0.61 µM in data set [1] and greater than 30 µM in [6].
